Assays:
T-24 = assay: Growth inhibition of human T24 cells after 4 days by MTT assay; assay type: functional; set-up: concentration or dose not given beside the values
Method in brief: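 After 4 days, MTT (5 mg/mL solution) added, 4 h further incubation, formazan dissolved in DMSO, absorbance read at 570 nm. Survival expressed as percent of untreated control wells; inhibition rates derived.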

[1] = Stability in mouse plasma assessed as level of lactone form of compound after 4 hrs by HPLC; assay type: ADME, cell-free; conditions: read-out: Activity
Method in brief: (§1)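 Incubated in plasma at 37 °C; aliquots taken at 2, 4, 6, 8 and 24 h. Protein precipitated with cold acetonitrile (-20 °C) and removed by centrifugation. Supernatant stored at -20 °C, then analysed by C-18 HPLC (methanol/water/0.1% acetic acid) with detection at 254 nm. Percent lactone = lactone level at each time point relative to t = 0 h.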

[2] = Stability in human plasma assessed as level of lactone form of compound after 6 hrs by HPLC; assay type: ADME, cell-free; conditions: read-out: Activity; method in brief: as §1
[3] = Stability in human plasma assessed as level of lactone form of compound after 8 hrs by HPLC; assay type: ADME, cell-free; conditions: read-out: Activity; method in brief: as §1
[4] = Stability in human plasma assessed as level of lactone form of compound after 2 hrs by HPLC; assay type: ADME, cell-free; conditions: read-out: Activity; method in brief: as §1
[5] = Stability in human plasma assessed as level of lactone form of compound after 24 hrs by HPLC; assay type: ADME, cell-free; conditions: read-out: Activity; method in brief: as §1
[6] = Stability in mouse plasma assessed as level of lactone form of compound after 24 hrs by HPLC; assay type: ADME, cell-free; conditions: read-out: Activity; method in brief: as §1
[7] = Stability in mouse plasma assessed as level of lactone form of compound after 6 hrs by HPLC; assay type: ADME, cell-free; conditions: read-out: Activity; method in brief: as §1
[8] = Stability in mouse plasma assessed as level of lactone form of compound after 2 hrs by HPLC; assay type: ADME, cell-free; conditions: read-out: Activity; method in brief: as §1
[9] = Stability in mouse plasma assessed as level of lactone form of compound after 8 hrs by HPLC; assay type: ADME, cell-free; conditions: read-out: Activity; method in brief: as §1
[10] = Stability in human plasma assessed as level of lactone form of compound after 4 hrs by HPLC; assay type: ADME, cell-free; conditions: read-out: Activity; method in brief: as §1

Row | Compound | inhibition (INH) (T-24) [%] | remaining at 4 h [1] [%] | remaining at 6 h [2] [%] | remaining at 8 h [3] [%] | remaining at 2 h [4] [%] | remaining at 24 h [5] [%] | remaining at 24 h [6] [%] | remaining at 6 h [7] [%] | remaining at 2 h [8] [%] | remaining at 8 h [9] [%] | remaining at 4 h [10] [%]
1 | CC[C@@]1(OC(=O)[C@H](CC(C)C)NC(=O)C2=CC(C)(C)N(O)C2(C)C)C(=O)OCc2c1cc1n(c2=O)Cc2cc3ccccc3nc2-1 | 16.4 | – | – | – | – | – | – | – | – | – | –
2 | CC[C@@]1(OC(=O)[C@H](C)NC(=O)C2=CC(C)(C)N(O)C2(C)C)C(=O)OCc2c1cc1n(c2=O)Cc2cc3ccccc3nc2-1 | 25.9 | – | – | – | – | – | – | – | – | – | –
3 | CC[C@@]1(O)C(=O)OCc2c1cc1n(c2=O)Cc2cc3ccccc3nc2-1 [CAMPTOTHECIN] | 15.4 | 40.5 | 19.4 | 14.6 | 61.4 | 3.8 | 5.3 | 24.5 | 55.1 | 10.9 | 28.4
4 | CC[C@@]1(OC(=O)[C@H](CCSC)NC(=O)C2=CC(C)(C)N(O)C2(C)C)C(=O)OCc2c1cc1n(c2=O)Cc2cc3ccccc3nc2-1 | 25.5 | – | – | – | – | – | – | – | – | – | –
5 | CC[C@@]1(OC(=O)CNC(=O)C2=CC(C)(C)N(O)C2(C)C)C(=O)OCc2c1cc1n(c2=O)Cc2cc3ccccc3nc2-1 | 34.5 | 57.6 | 56.1 | 34.4 | 78.7 | 7.8 | 10.8 | 43.9 | 76.3 | 31.8 | 65.2
6 | CCc1c2c(nc3ccc(OC(=O)N4CCC(N5CCCCC5)CC4)cc13)-c1cc3c(c(=O)n1C2)COC(=O)[C@]3(O)CC [IRINOTECAN] | 23.8 | – | – | – | – | – | – | – | – | – | –
7 | CC[C@@]1(OC(=O)[C@H](Cc2ccccc2)NC(=O)C2=CC(C)(C)N(O)C2(C)C)C(=O)OCc2c1cc1n(c2=O)Cc2cc3ccccc3nc2-1 | 26.4 | – | – | – | – | – | – | – | – | – | –

Source: ChEMBL document CHEMBL1154452, “First synthesis of novel spin-labeled derivatives of camptothecin as potential antineoplastic agents” (Eur J Med Chem, 2008)
